Measured values published in ChEMBL document CHEMBL3085712, “Protein tyrosine phosphatase 1B (PTP1B) inhibitors from Morinda citrifolia (Noni) and their insulin mimetic activity” (J Nat Prod, 2013).
pIC50: −log10 of the molar value.

test system: 3T3-L1; experiment: Increase in 2-NBDG uptake in mouse 3T3L1 cells after 30 mins by fluorescence spectrophotometry; format: functional, cell-based; conditions: not given; call rule not given here
Outline: (§1)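 Mouse 3T3-L1 preadipocytes were differentiated with insulin, IBMX, dexamethasone, rosiglitazone and 10% FBS, then used 7 days after induction at 3 × 10^4 cells/well. Cells were starved 3 h in low-glucose serum-free DMEM, treated 30 min, then given 50 μM 2-NBDG for 1 h (90 min total). After lysis in 0.1 M K3PO4/1% Triton X-100, fluorescence was read at ex 450/em 535 nm; fold versus DMSO; triplicates, mean ± SD.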

Row | SMILES | Activity
1 | COc1cc([C@H]2OC[C@H]3[C@@H]2CO[C@@H]3c2cc(OC)c(O)c(OC)c2)cc(OC)c1O [SYRINGARESINOL] | Dose-dependent effect
2 | COc1cc([C@H]2OC[C@H]3[C@@H]2CO[C@@H]3c2cc(OC)c(OC)c(OC)c2)cc(OC)c1OC | Dose-dependent effect
3 | Oc1ccc([C@H]2OC[C@H]3[C@@H]2CO[C@H]3c2ccc(O)c(O)c2)cc1O | Dose-dependent effect
4 | C[C@H]1[C@H](C)CC[C@]2(C(=O)O)CC[C@]3(C)C(=CC[C@@H]4[C@@]5(C)CC[C@H](O)C(C)(C)[C@@H]5CC[C@]43C)[C@H]12 [URSOLIC ACID] | Dose-dependent effect

biological target: T1, Tyrosine-protein phosphatase non-receptor type 1 (Homo sapiens, UniProt P18031); experiment: Inhibition of PTP1B (unknown origin) assessed as p-nitrophenol release from pNPP substrate after 30 mins by spectrophotometry; conditions: not given
T1 sequence (P18031 whole entry): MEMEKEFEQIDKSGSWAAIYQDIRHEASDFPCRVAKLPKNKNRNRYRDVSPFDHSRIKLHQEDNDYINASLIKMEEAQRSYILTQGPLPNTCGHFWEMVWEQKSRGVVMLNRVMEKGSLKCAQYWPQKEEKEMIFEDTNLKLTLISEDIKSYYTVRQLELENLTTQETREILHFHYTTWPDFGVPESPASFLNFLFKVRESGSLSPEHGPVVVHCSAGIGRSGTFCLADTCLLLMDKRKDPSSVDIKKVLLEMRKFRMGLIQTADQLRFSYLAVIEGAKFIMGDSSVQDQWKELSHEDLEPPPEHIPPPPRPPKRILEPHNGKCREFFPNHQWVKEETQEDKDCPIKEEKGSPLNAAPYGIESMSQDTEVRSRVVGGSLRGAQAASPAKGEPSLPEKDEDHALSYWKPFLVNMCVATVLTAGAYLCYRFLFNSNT
Outline: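 Commercial PTP1B (0.05–0.1 μg) was incubated with 4 mM p-NPP in 50 mM citrate pH 6.0, 1 mM DTT, 0.1 M NaCl and 1 mM EDTA at 37 °C for 30 min. IC50 came from a seven-concentration curve; triplicates, mean ± SD.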

Row | IC50 | SMILES
5 | Not Active | O=C1O[C@@H](c2ccc(O)c(O)c2)[C@H](CO)/C1=C\c1ccc(O)c(O)c1 (relative stereo)
6 | Not Active | O=C1O[C@@H](c2ccc(O)c(O)c2)[C@@H]2CO[C@@H](c3ccc(O)c(O)c3)[C@H]12
7 | Not Active | O=C/C=C/c1ccc2c(c1)O[C@@H](CO)[C@H](c1ccc(O)c(O)c1)O2 [AMERICANIN A]

same assay, conditions: read-out: IC50

Row | SMILES | pIC50
8 | COc1cc([C@H]2OC[C@H]3[C@@H]2CO[C@@H]3c2cc(OC)c(OC)c(OC)c2)cc(OC)c1OC | 4.77
9 | O=C(O)/C=C/c1ccc2c(c1)O[C@@H](CO)[C@H](c1ccc(O)c(O)c1)O2 (relative stereo) | < 4.52
10 | COc1cc([C@H]2Oc3ccc(/C=C/C(=O)O)cc3O[C@@H]2CO)ccc1O | < 4.52
11 | COc1cc([C@H]2Oc3ccc(C(=O)O)cc3O[C@@H]2CO)ccc1O | 4.71
12 | O=C(O)/C=C/c1ccc2c(c1)O[C@@H](CO)[C@@H](c1ccc(O)c(O)c1)O2 | < 4.52
13 | COc1cc([C@H]2Oc3ccc(CCCO)cc3O[C@@H]2CO)ccc1O (relative stereo) | < 4.52

Other lines, results leading:

Row | pIC50 | SMILES
14 | 4.82 | COc1cc([C@H]2OC[C@H]3[C@@H]2CO[C@@H]3c2cc(OC)c(O)c(OC)c2)cc(OC)c1O [SYRINGARESINOL]
15 | 4.66 | Oc1ccc([C@H]2OC[C@H]3[C@@H]2CO[C@H]3c2ccc(O)c(O)c2)cc1O
16 | < 4.52 | Oc1ccc([C@@H]2OC[C@@H]3[C@H]2CO[C@H]3c2ccc(O)c(O)c2)cc1O
17 | 4.73 | COc1cc([C@@H]2OC[C@H]3[C@@H]2CO[C@H]3c2ccc(O)c(OC)c2)ccc1O [(-)-PINORESINOL]

test system: 3T3-L1; experiment: Increase in 2-NBDG uptake in mouse 3T3L1 cells at 400 ug/ml after 30 mins by fluorescence spectrophotometry relative to DMSO-treated control; format: functional; conditions: not given; outline: as §1

Row | SMILES | fold change (FC)
18 | COc1cc([C@H]2OC[C@H]3[C@@H]2CO[C@@H]3c2cc(OC)c(O)c(OC)c2)cc(OC)c1O [SYRINGARESINOL] | 1.46
19 | COc1cc([C@H]2OC[C@H]3[C@@H]2CO[C@@H]3c2cc(OC)c(OC)c(OC)c2)cc(OC)c1OC | 1.45
20 | C[C@H]1[C@H](C)CC[C@]2(C(=O)O)CC[C@]3(C)C(=CC[C@@H]4[C@@]5(C)CC[C@H](O)C(C)(C)[C@@H]5CC[C@]43C)[C@H]12 [URSOLIC ACID] | 1.82
21 | CN(CCOc1ccc(CC2SC(=O)NC2=O)cc1)c1ccccn1 (configuration not stated) [ROSIGLITAZONE] | 1.7

same assay, conditions: in the assay text read “at 20 uM” for “at 400 ug/ml”

Row | SMILES | fold change (FC)
22 | Oc1ccc([C@H]2OC[C@H]3[C@@H]2CO[C@H]3c2ccc(O)c(O)c2)cc1O | 1.52
